Source: ChEMBL document CHEMBL1137141, “Synthesis of new coumarin 3-(N-aryl) sulfonamides and their anticancer activity” (2004)

Key:
Assay type in all cases: functional
BT-20 = experiment: Concentration required to inhibit growth of BT20 cells by 50% after 96h of treatment; settings: Homo sapiens, BT-20, 96 h
Procedure, shortened: (§1)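 Cells (1 × 10⁵) were plated in 6-well dishes. Test agents were added 24 h later at five concentrations over a 2-log span (1–100 µM) and left on continuously for 96 h. Viable cells were counted by trypan blue exclusion on a hemacytometer and expressed as a percentage of DMSO-treated wells. GI50 was read from dose–response curves of % cells versus concentration.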

NCI-H157 = experiment: Concentration required to inhibit growth of H157 cells by 50% after 96h of treatment; settings: Homo sapiens, NCI-H157, 96 h; procedure, shortened: as §1
K562 = experiment: Concentration required to inhibit growth of K562 cells by 50% after 96h of treatment; settings: Homo sapiens, K562, 96 h; procedure, shortened: as §1
DLD-1 = experiment: Concentration required to inhibit growth of DLD-1 cells by 50% after 96h of treatment; settings: Homo sapiens, DLD-1, 96 h; procedure, shortened: as §1
DU-145 = experiment: Concentration required to inhibit growth of DU145 cells by 50% after 96h of treatment; settings: Homo sapiens, DU-145, 96 h; procedure, shortened: as §1

COc1ccc(NS(=O)(=O)c2cc3cccc(Br)c3oc2=O)cc1
GI50 (BT-20): 16 µM
GI50 (NCI-H157): 18 µM
GI50 (K562): 14 µM
GI50 (DLD-1): 20 µM
GI50 (DU-145): 15 µM

CCOc1cccc2cc(S(=O)(=O)Nc3ccc(F)c(N)c3)c(=O)oc12
GI50 (BT-20): 54 µM
GI50 (NCI-H157): 72 µM
GI50 (K562): 42 µM
GI50 (DLD-1): 80 µM
GI50 (DU-145): 48 µM

COc1ccc(NS(=O)(=O)c2cc3cc(Cl)ccc3oc2=O)cc1O
GI50 (BT-20): 65 µM
GI50 (NCI-H157): 76 µM
GI50 (K562): 51 µM
GI50 (DLD-1): 82 µM
GI50 (DU-145): 42 µM

COc1ccc2oc(=O)c(S(=O)(=O)Nc3ccc(Br)cc3)cc2c1
GI50 (BT-20): 18 µM
GI50 (NCI-H157): 32 µM
GI50 (K562): 27 µM
GI50 (DLD-1): 38 µM
GI50 (DU-145): 25 µM

O=c1oc2c(Br)cccc2cc1S(=O)(=O)Nc1ccc(Br)cc1
GI50 (BT-20): 12 µM
GI50 (NCI-H157): 15 µM
GI50 (K562): 16 µM
GI50 (DLD-1): 14 µM
GI50 (DU-145): 12 µM

COc1ccc(NS(=O)(=O)c2cc3cc(Cl)ccc3oc2=O)cc1
GI50 (BT-20): 27 µM
GI50 (NCI-H157): 28 µM
GI50 (K562): 23 µM
GI50 (DLD-1): 32 µM
GI50 (DU-145): 22 µM

CCOc1cccc2cc(S(=O)(=O)Nc3ccc(Br)cc3)c(=O)oc12
GI50 (BT-20): 64 µM
GI50 (NCI-H157): 74 µM
GI50 (K562): 58 µM
GI50 (DLD-1): 85 µM
GI50 (DU-145): 52 µM

COc1ccc2oc(=O)c(S(=O)(=O)Nc3ccc(F)c(N)c3)cc2c1
GI50 (BT-20): 68 µM
GI50 (NCI-H157): 78 µM
GI50 (K562): 44 µM
GI50 (DLD-1): 92 µM
GI50 (DU-145): 56 µM

O=c1oc2c(Cl)cccc2cc1S(=O)(=O)Nc1ccc(Br)cc1
GI50 (BT-20): 17 µM
GI50 (NCI-H157): 16 µM
GI50 (K562): 11 µM
GI50 (DLD-1): 18 µM
GI50 (DU-145): 14 µM

CCOc1cccc2cc(S(=O)(=O)Nc3ccc(OC)cc3)c(=O)oc12
GI50 (BT-20): 52 µM
GI50 (NCI-H157): 74 µM
GI50 (K562): 48 µM
GI50 (DLD-1): 78 µM
GI50 (DU-145): 57 µM
